Measured values reported in ChEMBL document CHEMBL1152789, “Synthesis of 2-(5-((5-(4-chlorophenyl)furan-2-yl)methylene)-4-oxo-2-thioxothiazolidin-3-yl)acetic acid derivatives and evaluation of their cytotoxicity and induction of apoptosis in human leukemia cells” (Bioorg Med Chem, 2009).
Activity calls are given as the source filed them. The rule behind the calls is not given here.

Legend:
REH [1] = assay: Cytotoxicity against human REH cells after 72 hrs by MTT assay; format: functional, cell-based
Procedure, shortened: (§1)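 Log-phase cells (1 × 10⁴/well) were plated in triplicate in RPMI 1640 with 10% heat-inactivated FBS and penicillin/streptomycin, at 37 °C in 5% CO2. Cells were treated with 10, 100 or 250 µM compound and harvested at 48 and 72 h. MTT (5 mg/ml) was added at 37 °C, formazan was dissolved in DMF/SDS detergent, and A570 was read minus a medium blank. Viability is expressed as % of DMSO vehicle, and IC50 was estimated at 72 h.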

K562 [2] = assay: Cytotoxicity against human K562 cells at >= 100 uM after 48 to 72 hrs by MTT assay; format: functional, cell-based; procedure, shortened: as §1
REH [3] = assay: Cytotoxicity against human REH cells at >= 100 uM after 48 to 72 hrs by MTT assay; format: functional, cell-based; procedure, shortened: as §1
K562 [4] = assay: Cytotoxicity against human K562 cells after 72 hrs by MTT assay; format: functional, cell-based; conditions: K562, 72 h; procedure, shortened: as §1
K562 [5] = assay: Cell cycle arrest in human K562 cells assessed as change in cell cycle pattern after 48 hrs by PI staining based flow cytometry; format: functional
Procedure, shortened: (§2)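 K562 cells, 0.75 × 10⁵ cells/ml, incubated at 37 °C with 10, 50 and 100 µM compound for 48 h, with a DMSO vehicle control. Cells were washed, fixed in 70% ethanol, RNase A treated, and stained with propidium iodide for half an hour before flow cytometry. At least 10,000 cells were acquired per sample, and G0/G1 (subG1), G1, S and G2/M fractions were read from the DNA histograms.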

K562 [6] = assay: Cell cycle arrest in human K562 cells assessed as accumulation at G0/G1 phase after 48 hrs by PI staining based flow cytometry; format: functional; procedure, shortened: as §2
K562 [7] = assay: Cell cycle arrest in human K562 cells assessed as decline of G1 phase after 48 hrs by PI staining based flow cytometry; format: functional; procedure, shortened: as §2
K562 [8] = assay: Cell cycle arrest in human K562 cells assessed as decline of G2/M phase after 48 hrs by PI staining based flow cytometry; format: functional; procedure, shortened: as §2
K562 [9] = assay: Induction of apoptosis in human K562 cells assessed as chromosomal DNA fragmentation at 100 uM after 72 hrs by agarose gel electrophoresis; format: functional, cell-based
Procedure, shortened: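 K562 cells were cultured with 10, 50 or 100 µM compound for 72 h, with a DMSO lane as control. Genomic DNA was extracted, resuspended in TE buffer, and run on a 1% agarose gel at 30 V for 6 h. Laddering or smearing was viewed by ethidium bromide staining.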

Compound | IC50 (REH [1]) [µM] | Activity (K562 [2]) | Activity (REH [3]) | IC50 (K562 [4]) [µM] | Activity (K562 [5]) | Activity (K562 [6]) | Activity (K562 [7]) | Activity (K562 [8]) | Activity (K562 [9])
CCCCCCNC(=O)CN1C(=O)/C(=C/c2ccc(-c3ccc(Cl)cc3)o2)SC1=S | 55 | Active | Active | 50 |  |  |  |  | 
O=C(CN1C(=O)/C(=C/c2ccc(-c3ccc(Cl)cc3)o2)SC1=S)NCc1ccccc1Cl | 70 | Active | Active | 64 |  |  |  |  | 
O=C(CN1C(=O)/C(=C/c2ccc(-c3ccc(Cl)cc3)o2)SC1=S)NCc1ccc(F)cc1 | 165 |  |  | 150 |  |  |  |  | 
N#Cc1cc(NC(=O)CN2C(=O)/C(=C/c3ccc(-c4ccc(Cl)cc4)o3)SC2=S)ccc1C(F)(F)F | > 250 |  |  | > 250 |  |  |  |  | 
Cc1cccc(CNC(=O)CN2C(=O)/C(=C/c3ccc(-c4ccc(Cl)cc4)o3)SC2=S)c1 | 53 | Active | Active | 48 | Dose-dependent effect | Active | Active | Active | 
Cc1ccc(CNC(=O)CN2C(=O)/C(=C/c3ccc(-c4ccc(Cl)cc4)o3)SC2=S)cc1 | 45 | Active | Active | 45 |  |  |  |  | 
O=C(CN1C(=O)/C(=C/c2ccc(-c3ccc(Cl)cc3)o2)SC1=S)NCc1ccc(C(F)(F)F)cc1 | 170 |  |  | 155 |  |  |  |  | 
COc1ccc(CNC(=O)CN2C(=O)/C(=C/c3ccc(-c4ccc(Cl)cc4)o3)SC2=S)cc1 | 44 | Active | Active | 40 | Dose-dependent effect | Active | Active | Active | Active
O=C(CN1C(=O)/C(=C/c2ccc(-c3ccc(Cl)cc3)o2)SC1=S)Nc1nnn[nH]1 | 50 | Active | Active | 52 |  |  |  |  | 
O=C(CN1C(=O)/C(=C/c2ccc(-c3ccc(Cl)cc3)o2)SC1=S)NCc1ccc(Br)cc1 | 75 | Active | Active | 68 |  |  |  |  | 
N#Cc1ccc(NC(=O)CN2C(=O)/C(=C/c3ccc(-c4ccc(Cl)cc4)o3)SC2=S)cc1 | 90 |  |  | 85 |  |  |  |  | 
